Results on 3 compounds are retold here after ChEMBL document CHEMBL1142067, “Antiparasitic drug nitazoxanide inhibits the pyruvate oxidoreductases of Helicobacter pylori, selected anaerobic bacteria and parasites, and Campylobacter jejuni” (Antimicrob Agents Chemother, 2007).

Activity calls are given as the source filed them. No cut-off for these calls is given here. Where only a bound is given, the exact number is not on record here.

Experiment [1] relates to Entamoeba histolytica. Description: Activity of PFOR in Entamoeba histolytica at anaerobic condition. The method, boiled down: (§1)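 Cell-free extracts, high-speed supernatant after sonication (parasites: sonication or glass homogenizer). PFOR assayed anaerobically at 25°C in 100 mM potassium phosphate pH 7.4 with 10 mM pyruvate, 0.18 mM CoA, 1 mM MgCl2 and 5 µM TPP. Acceptor was 5 mM benzyl viologen (546 nm) or NTZ (decrease at 418 nm). Enzyme added last. Triplicate means, per mg Bradford protein.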

The subject of another experiment is Trichomonas vaginalis. The experiment in a line: Activity of PFOR in Trichomonas vaginalis at anaerobic condition. The method, boiled down: as §1
In a further experiment the test system is Giardia duodenalis. Description: Activity of PFOR in Giardia intestinalis at anaerobic condition. An outline of the steps: as §1
A further experiment has as its system Clostridioides difficile. The experiment in a line: Activity of PFOR in Clostridium difficile at anaerobic condition. An outline of the steps:
as §1

The target of experiment [2] is T1, Pyruvate-flavodoxin oxidoreductase (Clostridium perfringens (strain SM101 / Type A)) (UniProt Q0SRB6).
T1 sequence (whole entry): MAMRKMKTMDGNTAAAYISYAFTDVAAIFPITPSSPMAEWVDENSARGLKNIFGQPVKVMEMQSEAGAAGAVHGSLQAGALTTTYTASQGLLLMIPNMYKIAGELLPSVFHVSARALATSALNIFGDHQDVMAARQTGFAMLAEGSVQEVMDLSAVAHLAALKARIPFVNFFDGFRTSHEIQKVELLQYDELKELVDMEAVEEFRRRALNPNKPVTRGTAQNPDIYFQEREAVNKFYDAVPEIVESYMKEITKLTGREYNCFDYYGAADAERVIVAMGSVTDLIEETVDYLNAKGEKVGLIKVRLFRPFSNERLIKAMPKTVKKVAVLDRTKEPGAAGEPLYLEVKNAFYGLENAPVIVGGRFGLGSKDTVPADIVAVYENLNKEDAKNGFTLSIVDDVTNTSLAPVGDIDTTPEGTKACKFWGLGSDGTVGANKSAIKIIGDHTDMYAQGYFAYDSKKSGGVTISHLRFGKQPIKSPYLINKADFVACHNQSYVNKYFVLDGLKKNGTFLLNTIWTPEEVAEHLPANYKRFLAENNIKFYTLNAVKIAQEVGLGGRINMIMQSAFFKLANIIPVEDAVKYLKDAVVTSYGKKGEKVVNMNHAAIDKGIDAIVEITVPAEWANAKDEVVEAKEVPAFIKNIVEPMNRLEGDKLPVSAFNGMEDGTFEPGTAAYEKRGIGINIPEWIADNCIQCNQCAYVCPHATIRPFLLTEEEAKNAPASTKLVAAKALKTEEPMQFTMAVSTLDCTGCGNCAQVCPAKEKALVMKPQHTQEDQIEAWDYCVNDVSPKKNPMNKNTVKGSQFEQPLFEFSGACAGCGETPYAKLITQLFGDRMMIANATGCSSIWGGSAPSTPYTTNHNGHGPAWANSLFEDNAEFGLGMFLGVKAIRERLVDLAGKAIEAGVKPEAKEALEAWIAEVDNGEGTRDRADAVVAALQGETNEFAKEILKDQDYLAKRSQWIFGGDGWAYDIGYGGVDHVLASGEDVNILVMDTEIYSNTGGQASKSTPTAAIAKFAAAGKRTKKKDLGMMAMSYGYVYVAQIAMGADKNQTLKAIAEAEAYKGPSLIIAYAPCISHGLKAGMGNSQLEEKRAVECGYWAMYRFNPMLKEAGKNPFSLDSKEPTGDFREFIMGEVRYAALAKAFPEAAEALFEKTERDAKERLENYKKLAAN
The experiment in a line: Activity of PFOR in Clostridium perfringens at anaerobic condition. An outline of the steps: as §1

The next experiment has as its system Helicobacter pylori. Description: Activity of PFOR in Helicobacter pylori at anaerobic condition. The method, boiled down:
as §1

In experiment [3] the target is T2, Pyruvate-flavodoxin oxidoreductase (Campylobacter jejuni subsp. jejuni) (UniProt Q0P8E1).
T2 sequence (whole entry): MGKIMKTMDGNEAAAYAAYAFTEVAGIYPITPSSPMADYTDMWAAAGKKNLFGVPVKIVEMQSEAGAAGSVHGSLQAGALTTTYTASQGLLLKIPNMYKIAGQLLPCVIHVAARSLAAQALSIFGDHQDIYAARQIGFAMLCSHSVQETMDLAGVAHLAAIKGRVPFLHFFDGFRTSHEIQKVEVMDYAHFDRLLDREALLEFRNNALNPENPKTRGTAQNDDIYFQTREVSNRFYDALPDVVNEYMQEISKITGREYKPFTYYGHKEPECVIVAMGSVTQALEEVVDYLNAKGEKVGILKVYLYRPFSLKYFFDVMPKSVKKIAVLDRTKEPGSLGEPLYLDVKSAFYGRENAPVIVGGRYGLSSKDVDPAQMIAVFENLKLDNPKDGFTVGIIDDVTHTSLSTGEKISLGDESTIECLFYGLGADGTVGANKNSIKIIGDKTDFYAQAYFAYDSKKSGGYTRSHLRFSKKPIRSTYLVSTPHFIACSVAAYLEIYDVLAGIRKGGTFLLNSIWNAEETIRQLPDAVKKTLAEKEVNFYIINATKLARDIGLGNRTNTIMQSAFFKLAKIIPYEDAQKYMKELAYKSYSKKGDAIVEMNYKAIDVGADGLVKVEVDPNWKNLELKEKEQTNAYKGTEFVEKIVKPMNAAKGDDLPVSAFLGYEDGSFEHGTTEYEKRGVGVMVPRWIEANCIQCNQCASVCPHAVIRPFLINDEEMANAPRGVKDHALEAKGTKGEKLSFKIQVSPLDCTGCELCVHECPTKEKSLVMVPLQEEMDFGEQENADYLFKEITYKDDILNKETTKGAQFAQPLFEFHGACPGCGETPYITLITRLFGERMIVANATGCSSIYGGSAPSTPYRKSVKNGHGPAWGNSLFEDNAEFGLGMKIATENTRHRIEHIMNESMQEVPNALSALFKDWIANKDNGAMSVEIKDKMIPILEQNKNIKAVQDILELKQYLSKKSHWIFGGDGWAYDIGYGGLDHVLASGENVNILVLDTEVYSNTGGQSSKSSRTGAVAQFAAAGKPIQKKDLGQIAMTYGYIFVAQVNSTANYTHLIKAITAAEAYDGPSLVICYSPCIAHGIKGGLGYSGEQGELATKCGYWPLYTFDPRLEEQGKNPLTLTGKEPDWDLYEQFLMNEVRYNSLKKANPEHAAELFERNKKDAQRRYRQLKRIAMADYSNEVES
Description: Activity of PFOR in Campylobacter jejuni at anaerobic condition. The method, boiled down: as §1

The subject of experiment [4] is Escherichia coli. The experiment in a line: Growth inhibition of Escherichia coli CC104 expressing rdxA after 16 hrs relative to Escherichia coli with pBSK. The experiment is classed as functional, organism-based. The method, boiled down:
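E. coli CC104 carrying pGS950 (expresses H. pylori rdxA) or empty pBSK was grown in 2% glucose minimal (MinA) liquid medium with drug at 0, 5, 10 or 15 µg/ml. Turbidity at 660 nm was read at 16 h in triplicate cultures, normalized to the no-drug control, and expressed as percent growth inhibition (mean and standard deviation).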

The nature of experiment [5]: Inhibition of PFOR Trichomonas vaginalis. The method, boiled down: (§2)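 PFOR in extracts or partly purified enzyme, standard anaerobic assay at 25°C with excess benzyl viologen (5 mM). Initial velocities of BV reduction at 546 nm measured at each NTZ level (0 to 264 µM). Plotted as 1/V against inhibitor concentration to derive Ki. Triplicate.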
The nature of experiment [6]: Inhibition of PFOR Entamoeba histolytica. An outline of the steps: as §2
Experiment [7] in a line: Inhibition of PFOR Helicobacter pylori. The method, boiled down: as §2
Experiment [8] deals with T3, Pyruvate-flavodoxin oxidoreductase (Campylobacter jejuni subsp. jejuni, UniProt Q0P8E1).
T3 sequence (Q0P8E1 whole entry): T2 sequence (whole entry)
Description: Inhibition of PFOR Campylobacter jejuni. An outline of the steps: as §2

The subject of experiment [9] is Escherichia coli. Description: Growth inhibition of Escherichia coli. Format: functional.
The subject of experiment [10] is Escherichia coli. Description: Growth inhibition of Escherichia coli CC104 expressing rdxA gene after 16 hrs. The experiment is classed as functional. The method, boiled down:
(§3)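 E. coli CC104 carrying pGS950 (H. pylori rdxA) or empty pBSK, grown in 2% glucose MinA liquid medium with drug at 0, 5, 10 or 15 µg/ml. Turbidity at 660 nm read at 16 h in triplicate and expressed as a percentage of the no-drug control.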

Experiment [11] has as its system Escherichia coli. Description: Growth inhibition of Escherichia coli pBSK after 16 hrs. Format: functional. An outline of the steps:
as §3

The test system of experiment [12] is Escherichia coli. Description: Inhibition of Escherichia coli JVQ2 PDH at 20 uM.
Experiment [13] relates to Entamoeba histolytica. Description: Inhibition of Entamoeba histolytica PFOR cloned in Escherichia coli assessed as [14C]pyruvate decarboxylation by BV assay.

For the compound `c1ccc(C[n+]2ccc(-c3cc[n+](Cc4ccccc4)cc3)cc2)cc1`, the Activity is 742 nmol/mg/min in the experiment on Entamoeba histolytica [1]; 52.5 nmol/mg/min in the experiment on Trichomonas vaginalis; 62.5 nmol/mg/min in the experiment on Giardia duodenalis; 106 nmol/mg/min in the experiment on Clostridioides difficile; 225 nmol/mg/min in experiment [2]; 127 nmol/mg/min with Helicobacter pylori. Moreover, the Activity in [3] was 115 nmol/mg/min.
Consider `Cc1ncc([N+](=O)[O-])n1CCO`, for which, in the experiment with Escherichia coli [4], the outcome was Active.
As for `CC(=O)Oc1ccccc1C(=O)Nc1ncc([N+](=O)[O-])s1` [NITAZOXANIDE], the Activity with Entamoeba histolytica [1] was found to be 19 nmol/mg/min; in the experiment on Giardia duodenalis, 41.5 nmol/mg/min; in the experiment on Clostridioides difficile, 18.8 nmol/mg/min; in experiment [2] it was 56.5 nmol/mg/min; in the experiment with Helicobacter pylori it was 8.5 nmol/mg/min; in [3], 20 nmol/mg/min. The Km – broadly, the concentration of substrate that gives half-maximal velocity – in the experiment on Giardia duodenalis is 44 µM. The Ki – broadly, a dissociation constant, usually derived from enzyme kinetics or from competition with a known ligand – was 2.2 µM in [5], 10 µM in [6], 4.5 µM in experiment [7] and 10.5 µM in experiment [8]. In addition, in the experiment on Escherichia coli [9], the MIC – broadly, the lowest concentration found to suppress growth – was over 32 µg/mL. In addition, the Inhibition in the experiment with Escherichia coli [10] and in the experiment on Escherichia coli [11] was 35% throughout. The inhibition – broadly, the relative decrease from the control value, in per cent – in the experiment with Escherichia coli [12] is 22%. Also, the outcome in the experiment with Entamoeba histolytica [13] was Active.
